Measurements taken from ChEMBL document CHEMBL3091366, “New 5-Aryl-1H-imidazoles display in vitro antitumor activity against apoptosis-resistant cancer models, including melanomas, through mitochondrial targeting” (J Med Chem, 2013).
Several values for one entry are separate records, joined by “and”; a condition that tells them apart may be missing. Equal values may be shown once.

Assays:
PC-3 = test: Cytotoxicity against apoptotic-sensitive human PC3 cells assessed as growth inhibition after 72 hrs by MTT-based colorimetric assay; format: functional, cell-based
How it was run: (§1)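 MTT colorimetric assay, 72 h exposure to the fumarate salt. Read-out is reduction of MTT to formazan by living cells. IC50 is the concentration that reduces the whole cell population by 50%. Six replicates per condition. Where compounds were not tested on every line, apoptosis-sensitive lines were PC3, MCF-7, LoVo and B16F10, and apoptosis-resistant lines were U373, T98G, A549 and SK-MEL-28.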

MCF7 = test: Cytotoxicity against apoptotic-sensitive human MCF7 cells assessed as growth inhibition after 72 hrs by MTT-based colorimetric assay; format: functional, cell-based; how it was run: as §1
LoVo = test: Cytotoxicity against apoptotic-sensitive human LoVo cells assessed as growth inhibition after 72 hrs by MTT-based colorimetric assay; format: functional, cell-based; how it was run: as §1
SK-MEL-28 = test: Cytotoxicity against apoptotic-resistant human SK-MEL-28 cells assessed as growth inhibition after 72 hrs by MTT-based colorimetric assay; format: functional, cell-based; how it was run: as §1
A549 = test: Cytotoxicity against apoptotic-resistant human A549 cells assessed as growth inhibition after 72 hrs by MTT-based colorimetric assay; format: functional, cell-based; how it was run: as §1
T98G = test: Cytotoxicity against apoptotic-resistant human T98G cells assessed as growth inhibition after 72 hrs by MTT-based colorimetric assay; format: functional, cell-based; how it was run: as §1
[1] = Cytotoxicity against apoptotic-resistant human U373 cells assessed as growth inhibition after 72 hrs by MTT-based colorimetric assay; format: functional, cell-based, U-373MG ATCC; how it was run: as §1
B16-F10 = test: Cytotoxicity against apoptotic-sensitive mouse B16F10 cells assessed as growth inhibition after 72 hrs by MTT-based colorimetric assay; format: functional, cell-based; details: B16-F10, 72 h; how it was run: as §1

Structure (SMILES)	IC50 (PC-3; Homo sapiens, PC-3, 72 h)	IC50 (MCF7; Homo sapiens, MCF7, 72 h)	IC50 (LoVo; Homo sapiens, LoVo, 72 h)	IC50 (SK-MEL-28; Homo sapiens, SK-MEL-28, 72 h)	IC50 (A549; Homo sapiens, A549, 72 h)	IC50 (T98G; Homo sapiens, T98G, 72 h)	IC50 ([1]; Homo sapiens, U373 MG, 72 h)	IC50 (B16-F10)	IC50 (PC-3; pc-3)	IC50 (MCF7; mcf7)	IC50 (LoVo; lovo)	IC50 (SK-MEL-28; sk-mel-28)	IC50 (A549; a549)	IC50 (T98G; t98g)	IC50 ([1]; u-373mg atcc)
Cn1c2cnc1OCCCCCCCCCOc1ccccc1-2	61 µM	71 µM	34 µM	72 µM	69 µM	74 µM	78 µM	–	–	–	–	–	–	–	–
COc1ccc(C)cc1-c1cnc(OCCCCc2ccccc2)n1C	43 µM	28 µM	27 µM	42 µM	40 µM	44 µM	–	34 µM	–	–	–	–	–	–	–
C=CCCCCOc1nccn1C	> 100 µM	> 100 µM	> 100 µM	> 100 µM	> 100 µM	> 100 µM	–	51 µM	–	–	–	–	–	–	–
COc1ccccc1-c1cnc(OCCCc2ccccc2)n1C	27 µM	3 µM	3 µM	4 µM	3 µM	3 µM	–	7 µM	–	–	–	–	–	–	–
C=CCCCCOc1ncc(-c2cc(C(F)(F)F)ccc2OC)n1C	57 µM	61 µM	51 µM	56 µM	62 µM	88 µM	–	59 µM	–	–	–	–	–	–	–
Cn1c2cnc1OCCCCCCCCCCOc1cc3ccccc3cc1-2	25 µM	24 µM	28 µM	33 µM	20 µM	22 µM	29 µM	–	–	–	–	–	–	–	–
Cn1c2cnc1OCC/C=C\CCCCOc1ccccc1-2	62 µM	63 µM	40 µM	85 µM	74 µM	100 µM	–	70 µM	–	–	–	–	–	–	–
C=CCCCCOc1ccccc1-c1cnc(NC(=O)CCCC=C)n1C	11 µM	22 µM	10 µM	7 µM	8 µM	22 µM	7 µM	–	–	–	–	–	–	–	–
C=CCCCCOc1ccccc1-c1cnc(OCCOCC=C)n1C	36 µM	32 µM	26 µM	59 µM	34 µM	65 µM	60 µM	–	–	–	–	–	–	–	–
C=CCCCCOc1cc2ccccc2cc1-c1cnc(OCCC=C)n1C	14 µM	25 µM	25 µM	25 µM	21 µM	32 µM	27 µM	–	–	–	–	–	–	–	–
COc1ccc2c(c1)-c1cnc(n1C)OCCCCCCCCO2	40 µM	32 µM	34 µM	57 µM	40 µM	68 µM	63 µM	–	–	–	–	–	–	–	–
C=CCCOc1ncc(-c2ccccc2OC)n1C	25 µM	27 µM	24 µM	21 µM	22 µM	39 µM	16 µM	–	–	–	–	–	–	–	–
Cn1c2cnc1NC(=O)CCCCCCCCCOc1ccccc1-2	61 µM	61 µM	33 µM	59 µM	43 µM	64 µM	38 µM	–	–	–	–	–	–	–	–
Cn1c2cnc1OCCCCCCCCOc1ccccc1-2 (single isomer, unassigned; atropisomer)	–	–	–	–	–	–	–	–	49 µM and 57 µM	44 µM and 43 µM	37 µM and 63 µM	64 µM and 66 µM	59 µM and 54 µM	75 µM and 92 µM	71 µM
Cn1c2cnc1OCCCCCCCCCCCOc1ccccc1-2	36 µM	41 µM	32 µM	47 µM	36 µM	56 µM	48 µM	–	–	–	–	–	–	–	–
Cn1c(-c2ccccc2O)cnc1S(=O)(=O)c1ccccc1	> 100 µM	> 100 µM	56 µM	> 100 µM	> 100 µM	> 100 µM	> 100 µM	–	–	–	–	–	–	–	–
C=CCCCCOc1ccccc1-c1cnc(OC)n1C	86 µM	98 µM	47 µM	85 µM	80 µM	> 100 µM	> 100 µM	–	–	–	–	–	–	–	–
C=CCCCCOc1ccc(F)cc1-c1cnc(OCCC=C)n1C	52 µM	43 µM	38 µM	82 µM	61 µM	87 µM	73 µM	–	–	–	–	–	–	–	–
Cc1ccc2c(c1)-c1cnc(n1C)OCCCCCCCCO2	36 µM	34 µM	34 µM	55 µM	41 µM	63 µM	57 µM	–	–	–	–	–	–	–	–
Cn1c2cnc1OCCCCCCCCOc1cc(F)ccc1-2	46 µM	35 µM	32 µM	58 µM	43 µM	69 µM	70 µM	–	–	–	–	–	–	–	–
